# Legend:
# [1] = tested on: Pseudomonas aeruginosa PAO1; test: Activity of Beta-lactamase in Pseudomonas aeruginosa PAO1 PA4020 harboring mpl mutant gene assessed as nitrocefin hydrolysis per mg of protein by spectrophotometry
# Summary of the method: (§1)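 Cells grown to OD600 1.0, pelleted and resuspended in 0.1 M KH2PO4-Na2HPO4 pH 7.0. Crude extract made by two freeze-thaw cycles plus sonication on ice. β-Lactamase read as absorbance change at 485 nm with 50 µM nitrocefin in the same pH 7.0 phosphate buffer. Extract protein measured by BCA against a bovine serum albumin standard.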
# [2] = tested on: Pseudomonas aeruginosa PA14; test: Activity of Beta-lactamase in Pseudomonas aeruginosa PA14 PA4109 harboring ampR mutant gene assessed as nitrocefin hydrolysis per mg of protein by spectrophotometry; summary of the method: as §1
# [3] = tested on: Pseudomonas aeruginosa PA14; test: Activity of Beta-lactamase in Pseudomonas aeruginosa PA14 PA4522 harboring ampD mutant gene assessed as nitrocefin hydrolysis per mg of protein by spectrophotometry; summary of the method: as §1
# Pseudomonas aeruginosa [4] = test: Antimicrobial activity against Pseudomonas aeruginosa PA14 PA5001 harboring mutation in putative glycosyl-transferase by broth microdilution method relative to wild type
# Pseudomonas aeruginosa [5] = test: Antimicrobial activity against wild type Pseudomonas aeruginosa by Etest method
# Pseudomonas aeruginosa [6] = test: Antimicrobial activity against wild type Pseudomonas aeruginosa harboring pBBR1MCS-3 by Etest method
# Pseudomonas aeruginosa [7] = test: Antimicrobial activity against Pseudomonas aeruginosa harboring pBBR1MCS-3 expressing algU mutant gene by Etest method; type: functional
# Summary of the method: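 Etest MIC run in triplicate on a plasmid-carrying strain. The Mueller-Hinton agar contained tetracycline at 20 µg/ml for plasmid maintenance. The inoculum was about 1 × 10^7 CFU/ml in 0.85% NaCl, from an overnight LB culture grown at 37°C; 100 µl was spread per plate. One strip was placed per plate, with incubation at 37°C for 18 h.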
# Pseudomonas aeruginosa [8] = test: Antimicrobial activity against Pseudomonas aeruginosa harboring mucD mutant gene by Etest method
# Pseudomonas aeruginosa [9] = test: Antimicrobial activity against Pseudomonas aeruginosa harboring pBBR-mucD complemented gene by Etest method
SMILES,Activity [1] [nmol/min],Activity [2] [nmol/min],Activity [3] [nmol/min],fold change (FC) (Pseudomonas aeruginosa [4]),MIC (Pseudomonas aeruginosa [5]) [µg/mL],MIC (Pseudomonas aeruginosa [6]) [µg/mL],MIC (Pseudomonas aeruginosa [7]) [µg/mL],MIC (Pseudomonas aeruginosa [8]) [µg/mL],MIC (Pseudomonas aeruginosa [9]) [µg/mL]
CC(C)(O/N=C(\C(=O)N[C@@H]1C(=O)N2C(C(=O)[O-])=C(C[n+]3ccccc3)CS[C@H]12)c1csc(N)n1)C(=O)O [CEFTAZIDIME],168,257,31,3,–,–,–,–,–
C[C@@H](O)[C@H]1C(=O)N2C(C(=O)O)=C(SCCNC=N)C[C@H]12 [IMIPENEM ANHYDROUS],–,–,–,–,0.5,0.5,0.38,0.25,0.5

# From ChEMBL document CHEMBL1687778, “Genetic determinants involved in the susceptibility of Pseudomonas aeruginosa to beta-lactam antibiotics” (2010)
